ChEMBL document CHEMBL3102721, “Napyradiomycin derivatives, produced by a marine-derived actinomycete, illustrate cytotoxicity by induction of apoptosis” (J Nat Prod, 2014)
The source made the active and inactive calls. No cut-off for these calls is given here.

How the values were obtained:
HCT-116 [1] = assay: Antiproliferative activity against human HCT116 cells assessed as cell viability after 72 hrs by MTS assay; format: functional, cell-based; conditions: HCT-116, 72 h
In short: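 HCT-116 cells plated, left overnight at 37 °C in 5% CO2/air, then given compound from 10 mg/mL DMSO stock at 100 μM top concentration with serial dilution. After 72 h, MTS/PMS added for 3 h and formazan read at 490 nm. IC50 with 95% CI calculated from viability. Etoposide positive control, DMSO negative control.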

HCT-116 [2] = assay: Induction of apoptosis in human HCT116 cells after 24 hrs by Yo-Pro-1/PI staining-based FACS flow cytometric analysis; format: functional, cell-based
In short: (§1)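 HCT116 cells were grown in McCoy's medium with 10% FBS at 37 °C, 5% CO2, to 50% confluence, then treated for 24 h. They were trypsinized, washed in cold PBS and brought to ~1×10^6 cells/mL. Staining was 30 min on ice with 0.1 μM Yo-Pro-1 (apoptotic) and 3 μg/mL PI (necrotic), final concentrations. Flow cytometry used 488 nm excitation. Gates were set with DMSO and 10 μM camptothecin (24 h) controls, excluding debris.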

HCT-116 [3] = assay: Induction of apoptosis in human HCT116 cells at 1 to 16 uM after 24 hrs by Yo-Pro-1/PI staining-based FACS flow cytometric analysis; format: functional, cell-based; in short: as §1
HCT-116 [4] = assay: Induction of cell death in human HCT116 cells at 1 to 16 uM after 24 hrs by Yo-Pro-1/PI staining-based FACS flow cytometric analysis; format: functional; in short: as §1
HCT-116 [5] = assay: Induction of cell death in human HCT116 cells at 32 uM after 24 hrs by Yo-Pro-1/PI staining-based FACS flow cytometric analysis; format: functional; in short: as §1
HCT-116 [6] = assay: Induction of apoptosis in human HCT116 cells at 4 uM after 24 hrs by Yo-Pro-1/PI staining-based FACS flow cytometric analysis; format: functional, cell-based; in short: as §1

## Cc1c(O)cc2c(c1O)C(=O)C1=C[C@@H](Cl)C(C)(C)O[C@@]1(C[C@H]1C(C)(C)[C@@H](Cl)CC[C@]1(C)O)C2=O
HCT-116 [1]
  IC50: > 100 µM

## CC1=C(O)C2=C(C(=O)[C@]3(C[C@H]4C(C)(C)[C@@H](Cl)CC[C@]4(C)O)OC(C)(C)[C@H](Cl)C[C@]3(Cl)C2=O)C(=[N+]=[N-])C1=O
HCT-116 [1]
  IC50: < 1 µM

## Cc1c(O)cc2c(c1O)C(=O)[C@@]1(Cl)C[C@@H](Cl)C(C)(C)O[C@@]1(C[C@H]1C(C)(C)[C@@H](Cl)CC[C@]1(C)O)C2=O
HCT-116 [2]
  Activity: Dose-dependent effect
HCT-116 [3]
  Activity: Active
HCT-116 [4]
  Activity: Active
HCT-116 [1]
  IC50: 15 µM

## COc1cc([C@@H]2c3cc4c(cc3[C@@H](O[C@@H]3O[C@@H]5CO[C@@H](C)O[C@H]5[C@H](O)[C@H]3O)[C@H]3COC(=O)[C@H]23)OCO4)cc(OC)c1O [ETOPOSIDE]
HCT-116 [1]
  IC50: 1 µM

## Cc1c(O)cc2c(c1O)C(=O)[C@H]1C[C@@H](Br)C(C)(C)O[C@@]1(C[C@H]1C(C)(C)[C@@H](Br)CC[C@]1(C)O)C2=O
HCT-116 [1]
  IC50: 49 µM

## CC(C)=CCC/C(C)=C/C[C@@]12OC(C)(C)[C@H](Br)C[C@]1(Cl)C(=O)c1c(cc(O)c(C)c1O)C2=O
HCT-116 [1]
  IC50: 6 µM

## C=C1CC[C@H](Cl)C(C)(C)[C@@H]1C[C@@]12OC(C)(C)[C@H](Cl)C[C@]1(Cl)C(=O)C1=C(C2=O)C(=[N+]=[N-])C(=O)C(C)=C1O
HCT-116 [2]
  Activity: Dose-dependent effect
HCT-116 [5]
  Activity: Active
HCT-116 [1]
  IC50: < 1 µM

## C=C1CC[C@H](Br)C(C)(C)[C@@H]1C[C@@]12OC(C)(C)[C@H](Cl)C[C@]1(Cl)C(=O)c1c(O)cc(O)cc1C2=O
HCT-116 [1]
  IC50: 3 µM

## C=C1CC[C@H](Cl)C(C)(C)[C@@H]1C[C@@]12OC(C)(C)[C@H](Cl)C[C@]1(Cl)C(=O)c1c(cc(O)c(C)c1O)C2=O
HCT-116 [2]
  Activity: Dose-dependent effect
HCT-116 [6]
  Activity: Active
HCT-116 [1]
  IC50: 3 µM

## Cc1c(O)cc2c(c1O)C(=O)[C@@]1(Cl)C[C@@H](Br)C(C)(C)O[C@@]1(C[C@H]1C(C)(C)[C@H]3CC[C@]1(C)O3)C2=O
HCT-116 [1]
  IC50: > 100 µM

## Cc1c(O)cc2c(c1O)C(=O)[C@@]1(Cl)C[C@@H](Cl)C(C)(C)O[C@@]1(C[C@H]1C(C)(C)[C@H]3CC[C@]1(C)O3)C2=O
HCT-116 [2]
  Activity: Dose-dependent effect
HCT-116 [6]
  Activity: Active
HCT-116 [1]
  IC50: 17 µM

## C=C1CC[C@H](Cl)C(C)(C)[C@@H]1C[C@@]12OC(C)(C)[C@H](Cl)C[C@]1(Cl)C(=O)c1c(O)cc(O)cc1C2=O
HCT-116 [1]
  IC50: 2 µM

## Cc1c(O)cc2c(c1O)C(=O)C1C[C@@H](Cl)C(C)(C)O[C@@]1(C[C@H]1C(C)(C)[C@@H](Cl)CC[C@]1(C)O)C2=O (stereo partly drawn)
HCT-116 [1]
  IC50: > 100 µM

## CC1(C)O[C@@]2(C[C@H]3C(C)(C)[C@@H](Cl)CC[C@]3(C)O)C(=O)c3cc(O)cc(O)c3C(=O)[C@@]2(Cl)C[C@H]1Cl
HCT-116 [1]
  IC50: 10 µM
